Screening data (PubChem)
Only some compounds are listed: those with a hit (about 2.6% of all), similar ones and a draw of the others.
AHR act – human AHR activation; P35869; AHR-responsive luciferase reporter cells, luminescence; activation, % at 5 µM; 320,000 tested, 2.5% active; AID 2796; in the data active means activation above about 47%
PolyA inh – inhibitors of polyadenylation in S. cerevisiae; AID 1875; 300,000 tested, 0.02% active; S. cerevisiae SKY197-pL101 polyadenylation reporter, beta-gal luminescence; efflux-impaired pdr1/pdr3 knockout yeast; score 100 = 6 SD above DMSO; activity score, % at 12 µM;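 active means lowest replicate activity score at least 50, where 100 means six control SD above control mean; inconclusive means lowest score under 50 but half or more replicates reach 50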;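 further: yeast exposed to compound for 9 h at 30 °C; higher score means more reporter readthrough which indicates perturbed polyadenylation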
procasp3 activ – activates human procaspase-3; activation, % at 8.5 µM; recombinant procaspase-3 D3A, Ac-DEVD-pNA absorbance 405 nm; 330,000 tested, 0.11% active;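 active means activation above the mean of all tested compounds plus 3 SD, cut at about 21% in these data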
Target sequence (P42574 whole entry D9A/D28A/D175A): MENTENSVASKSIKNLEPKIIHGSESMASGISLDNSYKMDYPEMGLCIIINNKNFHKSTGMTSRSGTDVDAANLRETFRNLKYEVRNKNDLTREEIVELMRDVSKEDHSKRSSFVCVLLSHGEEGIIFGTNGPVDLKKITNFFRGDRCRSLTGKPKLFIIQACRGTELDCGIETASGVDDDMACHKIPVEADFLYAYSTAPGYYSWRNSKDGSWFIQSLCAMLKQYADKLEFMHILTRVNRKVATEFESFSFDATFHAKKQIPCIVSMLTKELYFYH
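System: Procaspase-3 D3A mutant. Medium: Zinc-free 300 mM NaCl, 50 mM HEPES, 0.01% Triton X-100. Schedule: 1 h preincubation plus 2 h reaction at 25 °C. Measured by: 405 nm absorbance of p-nitroaniline, reads at 0 and 120 min. Read-out: percent activation relative to control range.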
procasp7 counter – activates human procaspase-7, counter-screen for procaspase-3 activators; recombinant procaspase-7, Ac-DEVD-pNA absorbance 405 nm; D23A/D198A/D206A triple mutant, cannot self-cleave; scale: DMSO 0, 5 µM enzyme 100; activation, % at 8.5 µM; 330,000 tested, 0.093% active;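 active means percent activation above the screen-wide mean plus 3 SD, cut at about 25% in these data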
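Assay system – Uncleavable procaspase-7 mutant enzyme · Quantity – 2 µM procaspase-7 mutant as dispensed · Times – 1 h preincubation, 2 h reaction · Dosing – single nominal 8.5 µM compound dose, 0.8% DMSO final · Buffer or medium – Zinc-free 50 mM HEPES buffer, pH 7.4, with NaCl and Triton X-100 · Detection – Epi-absorbance of released pNA at 405 nm, two timepoints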
Of the large screens only hits and unclear results are named; the others gave an inactive call.

O=C(COC(=O)CC1CC2CCC1C2)Nc1ccccc1[N+](=O)[O-] (stereo not drawn)	none (no result: PolyA inh)
Cc1ccc(-n2ncc3c(=O)n(CC(=O)N4CCN(C(=O)c5ccco5)CC4)cnc32)cc1	none (no result: PolyA inh)
C=CCn1c(=N)n(CC(=O)c2ccc(Cl)cc2)c2ccccc21	AHR act 79
Cc1ccc2nc(SCC(=O)NCc3ccco3)[nH]c2c1	AHR act 76.6
Nc1cc(C(F)(F)F)ccc1NCCc1ccccn1	AHR act 63.6
Cc1ccccc1NC(=S)NC(=O)c1cncc(Br)c1	none
CCOc1ccc(NC(=O)CSc2nnc(C)n2CC)cc1	none
O=C(Cn1cncn1)N/N=C/c1cccc2ccccc12	AHR act 69.5
O=C(Nc1nc2ccccc2[nH]1)c1cccc([N+](=O)[O-])c1	AHR act 50.2
Cc1ccc2cccc(NC(=S)NC(=O)c3ccccc3)c2n1	AHR act 56.1
COc1ccc(/C=N/n2c(-c3n[nH]c4c3CCC4)n[nH]c2=S)c(OC)c1OC	none
CC(C)CCN1C(=O)c2cccc3c(N)ccc(c23)C1=O	AHR act 64.9
CCC(C)NC(=S)N(Cc1cc2cc(C)ccc2n2nnnc12)CC(C)(C)NC(C)C (stereo not drawn)	none
Cc1cc(NC(=S)Nc2cccc3ccccc23)n[nH]1	AHR act 52
CSc1c2c(nc3ncnn13)CCC2	none
CCN(CC)S(=O)(=O)c1ccc(N2CCCC2)c(NC(=O)C2CSC3(C)CCC(=O)N23)c1 (stereo not drawn)	none
CCN(CC)CCCNC(=S)N(Cc1ccco1)Cc1cc2cc3c(cc2[nH]c1=O)OCCO3	none
O=c1c2cc(Br)ccc2nc(-c2ccc(Cl)cc2)n1O	AHR act 50.2
Cc1ccc(NC2CCCN(C(=O)C3CCCCC3)C2)cc1C (stereo not drawn)	AHR act 60
Cc1ccc2nc(SCC(=O)NC(=O)NCc3ccco3)[nH]c2c1	AHR act 61.2
CSc1nnc(CCCCCCCCc2nnc(SC)o2)o1	none
CCCCNS(=O)(=O)NC(=O)C1=C(N2CCCC2)COC1=O	none (no result: PolyA inh)
O=C(Cc1coc2ccc3ccccc3c12)NCc1ccccc1	none
Cc1ccccc1NS(=O)(=O)c1ccc(NS(=O)(=O)c2cccs2)cc1	none
COc1cc(NC(=O)C/C(C)=N/NC(=O)Cc2ccc(Cl)cc2)c(OC)cc1Cl	AHR act 81.0
Cc1cccc(NCC(=O)N/N=C\c2ccccn2)c1	none
C/C(=N\Nc1ccc(F)cc1F)c1ccc(F)cc1	AHR act 59.7
Cc1nc2c(C)cccn2c(=O)c1NC(=O)c1cccc2ccccc12	none
CC(=O)Nc1cccc(Nc2nc(-c3ccccc3)nc3ccccc23)c1	AHR act 62
CN(C)C(=O)c1ccc(NC(=O)c2sccc2-c2ccccc2)cc1	none
CCCCn1c(N)c(N(CC(C)C)C(=O)c2ccc(-c3ccc(C(C)=O)cc3)o2)c(=O)[nH]c1=O	none
COC(=O)c1cc(-c2ccc(S(=O)(=O)N3CCCCC3)cc2)c(C(F)(F)F)s1	none
N=c1n(CCN2CCCCC2)c2ccccc2n1CC(=O)c1ccc(Cl)c(Cl)c1	AHR act 110.6
COc1ccc(S(=O)(=O)N2CCc3ccccc32)cc1C(=O)Nc1ccc(C(N)=O)cc1	none
COc1ccc(NC(=O)c2cc(-c3cc(C)cc(C)c3O)n[nH]2)cc1Cl	AHR act 80.3
O=c1cc(-c2cccc(Br)c2)oc2cccc(O)c12	AHR act 48.5
Cc1ccc(/C=N/NC(=O)c2cccc(S(=O)(=O)Nc3ccccc3Cl)c2)s1	AHR act 53
O=C(Nc1ccccn1)c1cc2ccccc2cc1O	AHR act 68.3
COc1cc(Cl)c(C)cc1NCC(=O)Nc1cccc(S(=O)(=O)N2CCCC2)c1	none (no result: PolyA inh)
Cc1cc(Br)ccc1NC(=O)c1ccco1	none
COc1cccc(NC(=O)COC(=O)C2C3CC4OC(=O)C2C4C3)c1 (stereo not drawn)	none
COc1ccc(-c2cc(-c3ccc(OC)c(OC)c3)n[nH]2)c(O)c1	none
O=C1CN(C(=O)c2ccc(Br)o2)C(c2ccccc2)c2cc(Br)ccc2N1 (stereo not drawn)	AHR act 70.5
CCOc1ccc(NC(=S)Nc2cccc3ccccc23)cc1	AHR act 66.2
